System: U2OS
Assay: Multiplex assay against U2OS
Type: toxicity, cell-based
Settings: human
Summary of the method: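 Live cells were stained at seeding with Hoechst33342, BioTracker Green Microtubule Cytoskeleton Dye, MitoTracker Red and Annexin V Alexa Fluor 680, then imaged on a CQ1 microscope at 37°C and 5% CO2 after compound addition. CellPathfinder machine-learning gating split cells into Hoechst high-intensity objects or normal cells. Normal cells were split into healthy, pyknosed or fragmented nuclei, and pyknosed cells into mitotic or apoptotic. Tubulin, mitochondrial-mass and membrane-permeability phenotypes are per cents of healthy-nucleus cells.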

[1] = 12 h, 1 µM, compound concentration 1 uM, replicate 1
[2] = 12 h, 1 µM, compound concentration 1 uM, replicate 2
[3] = 12 h, 10 µM, compound concentration 10 uM, replicate 1
[4] = 12 h, 10 µM, compound concentration 10 uM, replicate 2
[5] = 24 h, 1 µM, compound concentration 1 uM, replicate 1
[6] = 24 h, 1 µM, compound concentration 1 uM, replicate 2
[7] = 24 h, 10 µM, compound concentration 10 uM, replicate 1
[8] = 24 h, 10 µM, compound concentration 10 uM, replicate 2
[9] = 48 h, 1 µM, compound concentration 1 uM, replicate 1
[10] = 48 h, 1 µM, compound concentration 1 uM, replicate 2
[11] = 48 h, 10 µM, compound concentration 10 uM, replicate 1
[12] = 48 h, 10 µM, compound concentration 10 uM, replicate 2

CN(C)CC#Cc1ccc(OCCCc2sc(N3CCc4cccc(C(=O)Nc5nc6ccccc6s5)c4C3)nc2C(=O)O)c(F)c1 [A-1155463]
Population Apoptotic (%) [1]: 63%
Population Fragmented Nuclei (%) [1]: 13%
Population Healthy Nuclei (%) [1]: 65%
Population Hoechst High Intensity Objects (%) [1]: 12%
Population Membrane Permeable-Phenotype (%) [1]: 14%
Population Mitochondria Different-Phenotype (%) [1]: 14%
Population Mitotic Cells (%) [1]: 36%
Population Normal (%) [1]: 87%
Population Pyknosed Nuclei (%) [1]: 21%
Population Tubulin-Different-Phenotype (%) [1]: 11%
Total Cell Count [1]: 175
Population Apoptotic (%) [2]: 66%
Population Fragmented Nuclei (%) [2]: 39%
Population Healthy Nuclei (%) [2]: 53%
Population Hoechst High Intensity Objects (%) [2]: 4%
Population Membrane Permeable-Phenotype (%) [2]: 13%
Population Mitochondria Different-Phenotype (%) [2]: 31%
Population Mitotic Cells (%) [2]: 33%
Population Normal (%) [2]: 95%
Population Pyknosed Nuclei (%) [2]: 7%
Population Tubulin-Different-Phenotype (%) [2]: 27%
Total Cell Count [2]: 86
Population Apoptotic (%) [3]: 61%
Population Fragmented Nuclei (%) [3]: 25%
Population Healthy Nuclei (%) [3]: 55%
Population Hoechst High Intensity Objects (%) [3]: 6%
Population Membrane Permeable-Phenotype (%) [3]: 8%
Population Mitochondria Different-Phenotype (%) [3]: 15%
Population Mitotic Cells (%) [3]: 38%
Population Normal (%) [3]: 93%
Population Pyknosed Nuclei (%) [3]: 19%
Population Tubulin-Different-Phenotype (%) [3]: 13%
Total Cell Count [3]: 189
Population Apoptotic (%) [4]: 86%
Population Fragmented Nuclei (%) [4]: 33%
Population Healthy Nuclei (%) [4]: 42%
Population Hoechst High Intensity Objects (%) [4]: 5%
Population Membrane Permeable-Phenotype (%) [4]: 24%
Population Mitochondria Different-Phenotype (%) [4]: 16%
Population Mitotic Cells (%) [4]: 13%
Population Normal (%) [4]: 94%
Population Pyknosed Nuclei (%) [4]: 23%
Population Tubulin-Different-Phenotype (%) [4]: 25%
Total Cell Count [4]: 133
Population Apoptotic (%) [5]: 47%
Population Fragmented Nuclei (%) [5]: 19%
Population Healthy Nuclei (%) [5]: 58%
Population Hoechst High Intensity Objects (%) [5]: 5%
Population Membrane Permeable-Phenotype (%) [5]: 11%
Population Mitochondria Different-Phenotype (%) [5]: 15%
Population Mitotic Cells (%) [5]: 52%
Population Normal (%) [5]: 94%
Population Pyknosed Nuclei (%) [5]: 21%
Population Tubulin-Different-Phenotype (%) [5]: 6%
Total Cell Count [5]: 222
Population Apoptotic (%) [6]: 50%
Population Fragmented Nuclei (%) [6]: 36%
Population Healthy Nuclei (%) [6]: 54%
Population Hoechst High Intensity Objects (%) [6]: 7%
Population Membrane Permeable-Phenotype (%) [6]: 13%
Population Mitochondria Different-Phenotype (%) [6]: 32%
Population Mitotic Cells (%) [6]: 50%
Population Normal (%) [6]: 92%
Population Pyknosed Nuclei (%) [6]: 9%
Population Tubulin-Different-Phenotype (%) [6]: 28%
Total Cell Count [6]: 92
Population Apoptotic (%) [7]: 58%
Population Fragmented Nuclei (%) [7]: 20%
Population Healthy Nuclei (%) [7]: 51%
Population Hoechst High Intensity Objects (%) [7]: 5%
Population Membrane Permeable-Phenotype (%) [7]: 13%
Population Mitochondria Different-Phenotype (%) [7]: 23%
Population Mitotic Cells (%) [7]: 41%
Population Normal (%) [7]: 94%
Population Pyknosed Nuclei (%) [7]: 27%
Population Tubulin-Different-Phenotype (%) [7]: 12%
Total Cell Count [7]: 194
Population Apoptotic (%) [8]: 81%
Population Fragmented Nuclei (%) [8]: 32%
Population Healthy Nuclei (%) [8]: 45%
Population Hoechst High Intensity Objects (%) [8]: 10%
Population Membrane Permeable-Phenotype (%) [8]: 20%
Population Mitochondria Different-Phenotype (%) [8]: 14%
Population Mitotic Cells (%) [8]: 18%
Population Normal (%) [8]: 89%
Population Pyknosed Nuclei (%) [8]: 22%
Population Tubulin-Different-Phenotype (%) [8]: 21%
Total Cell Count [8]: 135
Population Apoptotic (%) [9]: 67%
Population Fragmented Nuclei (%) [9]: 24%
Population Healthy Nuclei (%) [9]: 46%
Population Hoechst High Intensity Objects (%) [9]: 10%
Population Membrane Permeable-Phenotype (%) [9]: 7%
Population Mitochondria Different-Phenotype (%) [9]: 18%
Population Mitotic Cells (%) [9]: 32%
Population Normal (%) [9]: 89%
Population Pyknosed Nuclei (%) [9]: 29%
Population Tubulin-Different-Phenotype (%) [9]: 10%
Total Cell Count [9]: 285
Population Apoptotic (%) [10]: 77%
Population Fragmented Nuclei (%) [10]: 28%
Population Healthy Nuclei (%) [10]: 51%
Population Hoechst High Intensity Objects (%) [10]: 5%
Population Membrane Permeable-Phenotype (%) [10]: 19%
Population Mitochondria Different-Phenotype (%) [10]: 43%
Population Mitotic Cells (%) [10]: 22%
Population Normal (%) [10]: 94%
Population Pyknosed Nuclei (%) [10]: 20%
Population Tubulin-Different-Phenotype (%) [10]: 36%
Total Cell Count [10]: 117
Population Apoptotic (%) [11]: 74%
Population Fragmented Nuclei (%) [11]: 26%
Population Healthy Nuclei (%) [11]: 32%
Population Hoechst High Intensity Objects (%) [11]: 9%
Population Membrane Permeable-Phenotype (%) [11]: 23%
Population Mitochondria Different-Phenotype (%) [11]: 38%
Population Mitotic Cells (%) [11]: 25%
Population Normal (%) [11]: 90%
Population Pyknosed Nuclei (%) [11]: 40%
Population Tubulin-Different-Phenotype (%) [11]: 11%
Total Cell Count [11]: 246
Population Apoptotic (%) [12]: 81%
Population Fragmented Nuclei (%) [12]: 34%
Population Healthy Nuclei (%) [12]: 35%
Population Hoechst High Intensity Objects (%) [12]: 8%
Population Membrane Permeable-Phenotype (%) [12]: 57%
Population Mitochondria Different-Phenotype (%) [12]: 51%
Population Mitotic Cells (%) [12]: 18%
Population Normal (%) [12]: 91%
Population Pyknosed Nuclei (%) [12]: 29%
Population Tubulin-Different-Phenotype (%) [12]: 57%
Total Cell Count [12]: 139

Source: ChEMBL document CHEMBL4689842, “EUbOPEN Chemogenomics Library wave 1” (2021)
